Measured values: ChEMBL document CHEMBL3392992, “Synthesis, antiproliferative activity, and in silico insights of new 3-benzoylamino-benzo[b]thiophene derivatives” (Eur J Med Chem, 2015)

Columns and labels:
[1] = tested on: HeLa; test: Antiproliferative activity against human HeLa cells assessed as reduction in cell proliferation after 48 hrs by MTT assay; type: functional
Outline: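 HeLa cells grown with FBS, 2 mM L-glutamine, penicillin/streptomycin at 37 °C, 5% CO2, seeded at 1.0 × 10^4 cells/cm2 (approx.). After 24 h, medium switched to 5% FBS medium with compounds diluted from 20 mM DMSO stocks, 50 to 0.05 µM, final DMSO ≤0.25% (vehicle control). Incubated 48 h. MTT 0.5 mg/mL for 4 h at 37 °C, formazan dissolved in DMSO, OD 570 nm. GI50 by linear regression of percent growth vs control. Three experiments, each in quadruplicate.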

[2] = tested on: HeLa; test: Toxicity against human HeLa cells assessed as effect on cell membrane integrity at 1 to 20 uM after 48 hrs by trypan blue dye exclusion method; type: cell-based
[3] = tested on: HeLa; test: Induction of cell cycle arrest in human HeLa cells assessed as increase in accumulation at subG0/G1 phase after 24 to 48 hrs by propidium iodide staining based flow cytometry; type: functional; details: TDE = time-dependent effect

GI50 [1] [µM]	SMILES	Activity [2]	Activity [3]
> 50	CCOC(=O)c1sc2ccc(N)cc2c1NC(=O)c1ccc(OC)cc1	Non-toxic	
11.4	CCOC(=O)c1sc2ccc(NCc3nc[nH]c3C)cc2c1NC(=O)c1ccc(C)cc1	Non-toxic	
4.66	CCOC(=O)c1sc2ccc(N)cc2c1NC(=O)c1cc(OC)c(OC)c(OC)c1	Non-toxic	tde
8.22	CCOC(=O)c1sc2ccc(NCc3nc[nH]c3C)cc2c1NC(=O)c1ccc(OC)cc1	Non-toxic	
6.79	CCOC(=O)c1sc2ccc(NCc3c[nH]cn3)cc2c1NC(=O)c1cc(OC)c(OC)c(OC)c1	Non-toxic	
12.3	CCOC(=O)c1sc2ccc(N)cc2c1NC(=O)c1ccc(F)c(Cl)c1	Non-toxic	
10.7	CCOC(=O)c1sc2ccc(NCc3c[nH]cn3)cc2c1NC(=O)c1ccc(F)c(Cl)c1	Non-toxic	
12.8	CCOC(=O)c1sc2ccc(NCc3nc[nH]c3C)cc2c1NC(=O)c1ccc(C(F)(F)F)cc1	Non-toxic	
2.91	CCOC(=O)c1sc2ccc(NCc3nc[nH]c3C)cc2c1NC(=O)c1ccc(F)c(Cl)c1	Non-toxic	tde
16.8	CCOC(=O)c1sc2ccc(NCc3c[nH]cn3)cc2c1NC(=O)c1ccc(C(F)(F)F)cc1	Non-toxic	
2.23	CCOC(=O)c1sc2ccc(NCc3nc[nH]c3C)cc2c1NC(=O)c1cc(OC)c(OC)c(OC)c1	Non-toxic	tde
6.68	CCOC(=O)c1sc2ccc(N)cc2c1NC(=O)c1ccc(C(F)(F)F)cc1	Non-toxic	
12.9	CCOC(=O)c1sc2ccc(NCc3c[nH]cn3)cc2c1NC(=O)c1ccc(OC)cc1	Non-toxic	
17.9	CCOC(=O)c1sc2ccc(NCc3c[nH]cn3)cc2c1NC(=O)c1ccccc1	Non-toxic	
23.3	CCOC(=O)c1sc2ccc(NCc3nc[nH]c3C)cc2c1NC(=O)c1ccccc1	Non-toxic	
> 50	CCOC(=O)c1sc2ccc(N)cc2c1NC(=O)c1ccccc1	Non-toxic	
24.4	CCOC(=O)c1sc2ccc(N)cc2c1NC(=O)c1ccc(C)cc1	Non-toxic	
11.7	CCOC(=O)c1sc2ccc(NCc3c[nH]cn3)cc2c1NC(=O)c1ccc(C)cc1	Non-toxic	
